Activity calls are given as the source filed them. The rule behind the calls is not given here.
Tested on: not listed separately
Assay: Selectivity index, ratio of IC50 for African green monkey Vero cells to IC50 for Trypanosoma cruzi IRHOD/CO/2008/SN3 DTU 1 epimastigotes
Assay type: toxicity
Conditions: read-out: Ratio IC50
In short: (§1)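 SI is Vero IC50 divided by the IC50 for the stated parasite form. For Vero cytotoxicity, cells were seeded at 1.25×10^4 mL^-1 with compounds at 1000–1 µM, incubated 48 h, then given resazurin for a further 24 h (72 h total), with absorbance read at 570/600 nm. Triplicate, four determinations.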

Structure (SMILES) | selectivity ratio
COc1ccc(C(=O)CCN2CCN(c3ccc([N+](=O)[O-])cc3)CC2)cc1 | 26.7

Tested on: not listed separately
Assay: Selectivity index, ratio of IC50 for African green monkey Vero cells to IC50 for Trypanosoma cruzi TINF/CH/1956/Tulahuen DTU 6 trypamastigotes derived from infected Balb/c albino mouse
Assay type: toxicity
Conditions: read-out: Ratio IC50
In short: as §1

Structure (SMILES) | selectivity ratio
COc1ccc(C(=O)CCN2CCN(c3ccc([N+](=O)[O-])cc3)CC2)cc1 | 40.6

Tested on: Trypanosoma cruzi
Assay: Trypanocidal activity against Trypanosoma cruzi MHOM/Pe/2011/Arequipa DTU 5 amastigotes infected in African green monkey Vero cells after 72 hrs by Giemsa-staining based microscopic assay
Assay type: functional, organism-based
Conditions: MHOM/Pe/2011/Arequipa DTU 5, Vero
In short: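 Vero cells were seeded at 1×10^4/well on coverslips. After 24 h they were infected with culture-derived trypomastigotes (MOI 1:10, 24 h), then washed. Compounds were added at 100–0.2 µM (DMSO 0.01% v/v) for 72 h at 37 °C, 5% CO2. Slides were methanol-fixed and Giemsa-stained; amastigotes and infected cells were counted over 500 host cells. IC50 was derived by curve fitting; triplicate wells, four separate determinations.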

Structure (SMILES) | IC50 [µM]
O=C(Cn1ccnc1[N+](=O)[O-])NCc1ccccc1 [BENZNIDAZOLE] | 8.3
COc1ccc(C(=O)CCN2CCN(c3ccc([N+](=O)[O-])cc3)CC2)cc1 | 29.4

Tested on: Mus musculus
Assay: Hepatotoxicity in Balb/c mouse infected with Trypanosoma cruzi MHOM/Pe/2011/Arequipa DTU 5 trypamastigotes assessed as change in alkaline phosphatase level at […], po once daily for 5 consecutive days starting from day 75 post infection measured on day 127 post infection by biochemical analysis relative to control
Assay type: toxicity, organism-based
Conditions: in vivo
In short: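 Serum clinical chemistry in Arequipa-infected female BALB/c mice. Oral 20 mg·kg-1 per day for 5 days, started day 10 or day 75 pi. Samples taken at day 16 pi or day 81 pi, and on necropsy day. Markers: CK-MB and LDH (U/L), AST, ALT and alkaline phosphatase (U/L), total bilirubin. Results scored relative to infected untreated controls; uninfected reference n = 15.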

Structure (SMILES) | Activity [%]
COc1ccc(C(=O)CCN2CCN(c3ccc([N+](=O)[O-])cc3)CC2)cc1 | < 10

Tested on: not listed separately
Assay: Selectivity index, ratio of IC50 for African green monkey Vero cells to IC50 for Trypanosoma cruzi MHOM/Pe/2011/Arequipa DTU 5 trypamastigotes derived from infected Balb/c albino mouse
Assay type: toxicity
Conditions: read-out: Ratio IC50
In short: as §1

Structure (SMILES) | selectivity ratio
COc1ccc(C(=O)CCN2CCN(c3ccc([N+](=O)[O-])cc3)CC2)cc1 | 50.4

Target: T1, Superoxide dismutase (Trypanosoma cruzi (strain CL Brener)) (UniProt Q4DCQ3)
T1 sequence (whole entry): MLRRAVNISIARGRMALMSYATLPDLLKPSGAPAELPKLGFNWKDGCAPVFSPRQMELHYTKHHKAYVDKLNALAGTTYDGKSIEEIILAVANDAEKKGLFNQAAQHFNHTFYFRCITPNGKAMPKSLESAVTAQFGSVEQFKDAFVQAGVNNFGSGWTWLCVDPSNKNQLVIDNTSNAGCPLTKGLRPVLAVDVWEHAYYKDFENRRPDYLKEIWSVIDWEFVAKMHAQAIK
Assay: Inhibition of Trypanosoma cruzi MHOM/Pe/2011/Arequipa DTU 5 epimastigotes Fe-SOD at 50 uM by UV-Visible spectrophotometric method relative to control
Conditions: not given
In short: (§2)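 SOD activity of parasite Fe-SOD and human CuZn-SOD was measured spectrophotometrically by the Beyer and Fridovich method, with compounds at 1–100 µM. Values are averages of three rate determinations; IC50 was obtained by linear regression and differences were tested by Newman-Keuls.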

Structure (SMILES) | inhibition [%]
COc1ccc(C(=O)CCN2CCN(c3ccc([N+](=O)[O-])cc3)CC2)cc1 | 100

Tested on: Trypanosoma cruzi
Assay: Trypanocidal activity against Trypanosoma cruzi IRHOD/CO/2008/SN3 DTU 1 trypamastigotes derived from infected Balb/c albino mouse after 24 hrs by resazurin dye based assay
Assay type: functional, organism-based
Conditions: IRHOD/CO/2008/SN3 DTU 1, 24 h
In short: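 Bloodstream trypomastigotes taken from mice at peak parasitaemia were seeded at 2×10^6 mL^-1 in RPMI with 10% FBS. Compounds were added at 50–0.2 µM and incubated 24 h at 37 °C, 5% CO2, then with resazurin for 4 h. SDS was added and absorbance read at 570/600 nm. IC50 was fitted; triplicate, four separate determinations.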

Structure (SMILES) | IC50 [µM]
COc1ccc(C(=O)CCN2CCN(c3ccc([N+](=O)[O-])cc3)CC2)cc1 | 3.1

Tested on: Mus musculus
Assay: Toxicity in Balb/c mouse assessed as reduction in body mass at […], po once daily for 5 consecutive days starting from day 10 post infection relative to control
Assay type: organism-based
Parameters: scale not given: the % may be the effect or the level left
Conditions: in vivo
In short: (§3)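 Infected female BALB/c mice, six per group, received oral doses of 20 mg·kg^-1/day for 5 consecutive days (total 100 mg·kg^-1) in 5% DMSO/0.5% HPMC vehicle, from day 10 or day 75 pi. Body mass and deaths were monitored during and after treatment.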

Structure (SMILES) | Activity [%]
COc1ccc(C(=O)CCN2CCN(c3ccc([N+](=O)[O-])cc3)CC2)cc1 | > 10

Tested on: Mus musculus
Assay: Toxicity in Balb/c mouse assessed as reduction in body mass at […], po once daily for 5 consecutive days starting from day 75 post infection relative to control
Assay type: organism-based
Parameters: scale not given: the % may be the effect or the level left
Conditions: in vivo
In short: as §3

Structure (SMILES) | Activity [%]
COc1ccc(C(=O)CCN2CCN(c3ccc([N+](=O)[O-])cc3)CC2)cc1 | > 10

Tested on: Trypanosoma cruzi
Assay: Antitrypanosomal activity against Trypanosoma cruzi MHOM/Pe/2011/Arequipa DTU 5 epimastigotes assessed as effect on parasite glycolytic pathway by measuring reduction in pyruvate excretion at IC25 after 72 hrs by 1H NMR method
Assay type: functional, organism-based
Conditions: not given
In short: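 Arequipa epimastigotes exposed at IC25 for 72 h alongside an untreated control. Excreted catabolites were analysed by 1H NMR, and each peak is reported as % variation versus the control. Three separate determinations.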

Structure (SMILES) | Activity
COc1ccc(C(=O)CCN2CCN(c3ccc([N+](=O)[O-])cc3)CC2)cc1 | inactive

Tested on: Trypanosoma cruzi
Assay: Antitrypanosomal activity against Trypanosoma cruzi MHOM/Pe/2011/Arequipa DTU 5 trypamastigotes infected in Balb/c mouse assessed as reduction in Ig-G level in serum at 100 mg/kg, po pretreated once daily for 5 consecutive days starting from day 10 post infection followed by cyclophosphamide-induced immunosuppression on day 100 post infection every 4 days for a maximum of 3 doses measured on day 127 post infection by ELISA
Assay type: functional, organism-based
Conditions: not given

Structure (SMILES) | Activity
COc1ccc(C(=O)CCN2CCN(c3ccc([N+](=O)[O-])cc3)CC2)cc1 | inactive

Tested on: Mus musculus
Assay: Hepatotoxicity in Balb/c mouse infected with Trypanosoma cruzi MHOM/Pe/2011/Arequipa DTU 5 trypamastigotes assessed as change in total bilirubin level at […], po once daily for 5 consecutive days starting from day 75 post infection measured on day 127 post infection by biochemical analysis relative to control
Assay type: toxicity, organism-based
Conditions: in vivo

Structure (SMILES) | Activity [%]
COc1ccc(C(=O)CCN2CCN(c3ccc([N+](=O)[O-])cc3)CC2)cc1 | < 10

Tested on: Trypanosoma cruzi
Assay: Trypanocidal activity against Trypanosoma cruzi TINF/CH/1956/Tulahuen DTU 6 epimastigotes after 48 hrs by resazurin dye based assay
Assay type: functional, organism-based
Conditions: TINF/CH/1956/Tulahuen DTU 6, 48 h
In short: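 Exponential-phase epimastigotes were seeded at 5×10^5 mL^-1 with compounds at 100–0.2 µM (DMSO 0.01% v/v) at 28 °C. After 48 h, resazurin was added for another 24 h. SDS was then added and absorbance read at 570 and 600 nm.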

Structure (SMILES) | IC50 [µM]
O=C(Cn1ccnc1[N+](=O)[O-])NCc1ccccc1 [BENZNIDAZOLE] | 19.7
COc1ccc(C(=O)CCN2CCN(c3ccc([N+](=O)[O-])cc3)CC2)cc1 | 37.4

Tested on: not listed separately
Assay: Selectivity index, ratio of IC50 for African green monkey Vero cells to IC50 for Trypanosoma cruzi IRHOD/CO/2008/SN3 DTU 1 trypamastigotes derived from infected Balb/c albino mouse
Assay type: toxicity
Conditions: read-out: Ratio IC50
In short: as §1

Structure (SMILES) | selectivity ratio
COc1ccc(C(=O)CCN2CCN(c3ccc([N+](=O)[O-])cc3)CC2)cc1 | 187

Tested on: Trypanosoma cruzi
Assay: Induction of mitochondrial membrane potential disruption in Trypanosoma cruzi MHOM/Pe/2011/Arequipa DTU 5 epimastigotes assessed as inhibition of DNA replication and RNA synthesis at IC25 after 72 hrs by acridine orange staining based flow cytometry relative to control
Assay type: functional
Conditions: not given
In short: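 Arequipa epimastigotes were exposed for 72 h at IC25. DNA/RNA content was measured as acridine orange fluorescence by flow cytometry and compared with untreated control.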

Structure (SMILES) | inhibition (INH) [%]
O=C(Cn1ccnc1[N+](=O)[O-])NCc1ccccc1 [BENZNIDAZOLE] | 22.4
COc1ccc(C(=O)CCN2CCN(c3ccc([N+](=O)[O-])cc3)CC2)cc1 | 72.9

Target: T2, Superoxide dismutase (Trypanosoma cruzi (strain CL Brener), UniProt Q4DCQ3)
T2 sequence (Q4DCQ3 whole entry): T1 sequence (whole entry)
Assay: Inhibition of Trypanosoma cruzi MHOM/Pe/2011/Arequipa DTU 5 epimastigotes Fe-SOD by UV-Visible spectrophotometric method
Conditions: not given
In short: as §2

Structure (SMILES) | IC50 [µM]
COc1ccc(C(=O)CCN2CCN(c3ccc([N+](=O)[O-])cc3)CC2)cc1 | 5

Tested on: Vero
Assay: Cytotoxicity against African green monkey Vero cells assessed as reduction in cell viability after 72 hrs by resazurin dye based assay
Conditions: Chlorocebus sabaeus
In short: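 Vero monkey kidney cells grown at 37 °C, 5 % CO2, in RPMI with 10 % heat-inactivated FBS. Seeded at 1.25 × 10^4 mL-1 with compound at 1000 to 1 µM (DMSO 0.01 % v/v). After 48 h, resazurin added for a further 24 h, then SDS. Absorbance read at 570/600 nm. IC50 from triplicates in four separate determinations.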

Structure (SMILES) | IC50 [µM]
O=C(Cn1ccnc1[N+](=O)[O-])NCc1ccccc1 [BENZNIDAZOLE] | 23.2
COc1ccc(C(=O)CCN2CCN(c3ccc([N+](=O)[O-])cc3)CC2)cc1 | 587

— ChEMBL document CHEMBL4118256, “Second Generation of Mannich Base-Type Derivatives with in Vivo Activity against Trypanosoma cruzi” (J Med Chem, 2018)
